Screening results from PubChem BioAssay.
Ecoli rRNA inh: inhibits bacterial ribosomal RNA function over humanized ribosomes. E. coli WT GFP vs humanized-ribosome RFP mutants, fluorescence, 24 h; stronger effect = lower value; DMSO median 0, no signal -100. GFP signal change (wild-type ribosome), % (no concentration beside the values). hit rate 1.6% among 350,000;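 active means significant combined selectivity score with lowered wild-type GFP, culture density cut under 30%, mutant RFP and density less affected; inactive means any of these conditions unmet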
SUMO Mot1 rescue: inhibitors of SUMOylation pathway: yeast Mot1-301 growth rescue | S. cerevisiae Mot1-301 growth rescue, ATP luminescence, 38.5C; percent above DMSO median, 100 means doubled | growth rescue, % at 18.8 µM | hit rate 1% among 320,000 | AID 2716;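 active means every valid replicate shows activation above 250% relative to neutral control wells; inactive means the rest, any valid replicate at or below 250%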;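 further: OY570 slx delta 5 strain wells were the positive control but not used for scaling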
Cneo AK release: Cryptococcus neoformans lysis via adenylate kinase release; AID 651654; C. neoformans lysis, adenylate kinase release luminescence, 4 h; normalised: neutral wells 0, clomiphene wells 100; hit rate 0.2% among 360,000; lysis activity, % at 15 µM;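 active means mean lysis activity across replicates of at least 80%, whatever share of replicates individually reach that level; inactive means mean lysis activity below 80%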
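Material: C. neoformans cells | Amount: Yeast cell density of 5 × 10^6 cells/mL | Medium: Fresh YPD growth medium | Dosing: Single dose | Times: Static 4 h at 37 °C with compound, 1 h detection | Detection: AK luminescence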
PglD inh: blocks C. jejuni PglD acetyltransferase activity | hit rate 0.098% among 360,000 | purified PglD enzyme, DTNB colorimetric CoA detection | AID 602405 | inhibition, % at 12.5 µM; in the data active means inhibition above about 16%, passing the limit was not always enough; inconclusive means no clear call, values can overlap the other calls
Yeast superoxide: caloric restriction mimetics inhibiting age-related superoxide in yeast; S. cerevisiae aged cells, superoxide DHE fluorescence; stronger effect = lower value; superoxide response (% of plate mean), % at 10 µM; hit rate 0.18% among 330,000; AID 2690;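 active means superoxide response under a set limit, about three screen SD below normal, cut at about 65% in these data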;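 further: yeast aged for seven days with compound at 30 °C before DHE staining; 100% = average MFI of all compound-treated wells on the plate with controls excluded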
HepG2 tox: kills or reduces viability of HepG2 cells | 30 tested, under 10 active | shares compounds with Ecoli rRNA inh | AID 743480 | ATP luminescence, 72 h | activity change, negative = cytotoxicity, unspecified at 26 µM;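 active means compounds whose fitted half-maximal signal-loss concentration is at most twice their highest valid dose; inconclusive means flat curve with 30 to 70% signal loss, or poor fit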
AID977621: wild-type E. coli growth inhibition versus H69 humanized strain – H69 mutant RFP, wild-type GFP, cherry-pick, dose response; AID 977621; shares compounds with Ecoli rRNA inh; activity change, negative = inhibition at 50 µM; fluorescence, 24 h; 1,900 tested, under 10 active;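 active means Wild-type ribosome reporter drop at least double the humanized mutant ribosome reporter drop, growth loss under a set limit; inconclusive means no clear call, values can overlap the other calls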;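 further: wild-type GFP and H69 mutant RFP strains grown together 50/50 in each well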
AID977628: growth of wild-type and h24-humanized E. coli strains – h24 mutant RFP vs wild-type GFP, cherry-pick, dose response; shares compounds with Ecoli rRNA inh; E. coli WT GFP strain growth, fluorescence, 24 h; activity change, negative = inhibition at 50 µM; 1,900 tested, under 10 active; AID 977628;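 active means compound lowering the normal-ribosome reporter at least twice as much as the humanized-ribosome reporter, growth loss under a set limit; inconclusive means no clear call, values can overlap the other calls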;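 further: wild-type GFP and h24 humanized RFP strains co-cultured 1 to 1 per well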
The depositor's hits bear a star; ? = inconclusive; · = no result shown; ! = not active in a repeat. Only some compounds are listed: those with a hit (about 2.2% of all), similar ones and a draw of the others.

SMILES | Ecoli rRNA inh | SUMO Mot1 rescue | Cneo AK release | PglD inh | Yeast superoxide | AID977621 | AID977628 | others
NS(=O)(=O)c1ccc(CCNC(=O)CCCCCNc2nc(=S)[nH]c3ccccc23)cc1 | -22.4* | 3.6 | · | · | 117.9 | -10.2 | -11.3
CC(=O)CSc1ccc(-c2nc3cc(C)c(C)cc3[nH]2)cn1 | -27.4 | -9.4 | · | · | 95.5 | · | ·
Cc1ccc(-n2cc(CNCCN3CCOC3=O)c(-c3ccc(F)cc3)n2)cc1 | -18.3* | -14.1 | -2.9 | 0.6 | 106.2 | -14.4 | ?
O=S(=O)(Nc1cccc(-c2ccc(N3CCCCCC3)nn2)c1)c1ccc(F)cc1 | -21.1* | -8.8 | -5.5 | -3.2 | 78.8 | · | ?
O=C(O)CCCCCCCCc1cn(CC2CCCCC2)nn1 | -21.3* | 2.8 | 0.2 | 0.9 | 111.1 | ? | ·
CC(=O)Cc1cc(O)c2ccccc2c1OC(=O)c1ccc(Br)cc1 | -14.5* | 2.1 | · | · | 112.3 | 6.87 | 0.516
Cc1noc(C)c1NC(=O)Nc1cccc2c1O[C@H](CN(C)C(=O)NC1CCCCC1)[C@@H](C)CN([C@@H](C)CO)C2=O | 1.3 | · | 2.3 | -28.8 | · | · | ·
CN(C)C(=O)c1cccc(-c2ccc(C3[C@H]4CNC[C@@H]3N4S(=O)(=O)c3ccccc3F)cc2)c1 (stereo not given in full) | -21.6*! | · | · | · | · | -8.04 | ?
COc1ccc(Nc2oc(-c3ccco3)nc2S(=O)(=O)c2ccc(F)cc2)cc1 | -28.7* | 4.2 | -1.8 | 5.2 | 102.3 | · | · | HepG2 tox=8.32
O=C(C[C@H]1CC[C@H]2[C@@H](COC[C@H](O)CN2S(=O)(=O)c2ccccc2)O1)NCc1ccc2c(c1)OCO2 | -1.2 | · | -5.0 | -1.2 | · | · | ·
Cc1ccccc1N1CCN(C2CCCN(C(=O)CCC(F)(F)F)C2)CC1 (stereo not given) | -1.0 | -1.6 | -2.2 | 3.2 | 112.8 | · | ·
CCN(c1ccccc1)S(=O)(=O)c1ccc(OC)c(NC(=O)C2CC(=O)N(Cc3ccccc3)C2)c1 (stereo not given) | -31.3* | 29.9 | · | · | 110.1 | · | ?
CC(CNc1ccc(Cl)cc1)(CNc1ccc(Cl)cc1)[N+](=O)[O-] | -20.3* | · | -1.3 | 0.8 | · | ? | ? | HepG2 tox=16.3
COc1cccc(NS(=O)(=O)c2ccc3c(c2)N(C(C)=O)CCS3)c1 | -0.1 | -8.6 | 3.4 | -1.2 | 97.0 | · | ·
Cn1c(CC2C(=O)Nc3ccc(Br)cc32)nc2ccccc2c1=O (stereo not given) | -28.8* | 30.1 | -0.8 | 4.2 | 123.7 | -1.92 | 3.71
COc1ccccc1C#Cc1ccc([C@@H]2[C@H]3CN(C(=O)C4CCC4)CCCCN3[C@H]2CO)cc1 | -40.8 | · | 1.0 | 1.2 | · | · | ·
CCc1cc(CN2CCOCC2)c(NC(=O)c2ccccc2)s1 | -17.4* | -9.0 | · | · | 109.8 | -0.08 | -4.82
O=C(N/N=C/c1cccc(Oc2ccccc2)c1)c1cccc(Br)c1 | -22.3 | 12.4 | 0.0 | -3.9 | 114.4 | · | ·
CC(C)n1nnnc1C1c2ccccc2C(=O)N1CCOc1ccccc1 (stereo not given) | -18.2* | · | · | · | · | -7.51 | -16
COCC#Cc1cnc2c(c1)C(=O)N([C@H](C)CO)C[C@@H](C)[C@H](CN(C)C(=O)c1cccnc1)O2 | 5.0 | · | -3.3 | 3.1 | · | · | ·
Cc1ccc2nc(CSc3nc(C)ccc3C#N)[nH]c2c1 | 6.9 | -8.0 | -2.3 | -3.8 | 103.1 | · | ·
Cc1cccc(S(=O)(=O)N2C[C@@H](O)COC[C@H]3O[C@@H](CC(=O)NCc4ccncn4)CC[C@@H]32)c1 | 0.8 | · | 3.0 | -0.9 | · | · | ·
CN(c1ccccc1)S(=O)(=O)c1cccc(C(=O)OCC(=O)NCc2ccccc2)c1 | -14.8 | -5.8 | -0.2 | -6.3 | 82.3 | · | ·
O=c1c2ccccc2nc(SCc2ccccc2)n1CC1CCCO1 (stereo not given) | -21.5* | 6.8 | · | · | 102.3 | -12.4 | -17.8
Cc1ccc(C(=O)Nc2ccccc2C(=O)N2CCCC2)cc1[N+](=O)[O-] | · | -7.6 | · | · | 89.2 | · | ·
SMILES | Ecoli rRNA inh | SUMO Mot1 rescue | Cneo AK release | PglD inh | Yeast superoxide | AID977621 | AID977628 | others
CO[C@@H]1CN(C)C(=O)c2ccc(NC(C)=O)cc2OC[C@H](C)N(CCC(F)(F)F)C[C@@H]1C | 0.4 | · | -11.2 | -2.5 | · | · | ·
CC1(c2ccc3ccccc3c2)NC(=O)N(CC(=O)N2CCN(c3ccccc3O)CC2)C1=O (stereo not given) | -19.6* | -0.1 | -2.5 | -3.4 | 92.4 | -4.59 | -6.53
COC(=O)c1nc(-c2ccc(C)cc2)[nH]c1C(C)(C)C | -20.7* | · | 3.3 | -1.8 | · | -13.5 | -14.2
COc1cccc(-c2ccc([C@@H]3[C@H](CO)N4CCCCN(S(=O)(=O)c5cccs5)C[C@@H]34)cc2)c1 | -45.7* | · | 7.0 | 0.9 | · | · | ?
CC(=O)c1cccc(NC(=O)C2CCCN(S(C)(=O)=O)C2)c1 (stereo not given) | -27.3* | -5.4 | 6.9 | 0.5 | 92.8 | 2.1 | 1.1
O=C(COC(=O)C1CC2C=CC1C2)NCCc1ccccc1 (stereo not given) | -21.1* | 59.0 | -3.2 | -243.3 | 122.6 | -20.1 | -8.43
COc1ccc(-c2nc3ccc(Cl)cn3c2Cc2cccc(F)c2)cc1OC | -20.8* | · | 2.1 | 3.0 | · | ? | ·
COc1cccc(C(=O)Nc2ccccc2)c1 | · | 2.0 | · | · | 99.2 | · | ·
Cc1cccc(C(=O)NCC(=O)NCCSc2ccc(Br)cc2)c1 | -22.3* | · | 1.4 | 1.9 | 95.8 | -10.1 | ·
CCOC(=O)c1c(NC(=O)CN2CCC(C)CC2)sc(C)c1C | -21.2* | 21.5 | 2.7 | -0.9 | 96.8 | 2.21 | -13.9
CNC[C@@H]1Oc2ccc(NC(=O)Nc3cccc4ccccc34)cc2C(=O)N([C@H](C)CO)C[C@H]1C | 5.8 | · | 52.5 | 3.0 | · | · | ·
Cc1ccc([N+](=O)[O-])cc1S(=O)(=O)N1CCC(C)CC1 | -13.1 | -15.8 | · | · | 107.8 | · | ·
COc1ccc(CCNC(=O)COC(=O)Cc2ccccc2[N+](=O)[O-])cc1 | -0.1 | -9.4 | 2.1 | -0.6 | 107.1 | · | ·
CCn1c(=O)c([N+](=O)[O-])c(NCc2ccco2)c2ccccc21 | 3.6 | -0.7 | -1.1 | -2.7 | 91.1 | · | ·
COc1cccc(S(=O)(=O)N2C[C@@H](O)COC[C@@H]3O[C@@H](CC(=O)N4CCCCC4)CC[C@H]32)c1 | -3.9 | · | 38.0 | -22.7 | · | · | ·
Cc1ccccc1-c1nc(CS(=O)(=O)CC(=O)NCCCN2CCOCC2)c(C)o1 | -20.1 | 11.1 | -1.3 | 0.3 | 103.1 | · | ·
Cc1ccccc1CSc1nnc(-c2ccccn2)n1C | -20.9* | 3.4 | 1.9 | 0.5 | 93.7 | -7.18 | ?
O=C(COc1nc2ccccc2nc1N1CCOCC1)Nc1ccc(S(=O)(=O)N2CCCC2)cc1 | -11.3 | -4.4 | 0.8 | 0.0 | 95.6 | · | ·
